Assay results: PubChem BioAssay
Records with an inconclusive call do not appear. The source made the active and inactive calls.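 The calls were made as follows, unless noted: active = RAM network inhibition above 8.4% in each of two replicates, 3 SD over the compound average; inconclusive = above 8.4% inhibition in only one replicate; inactive = 8.4% inhibition or less in each replicate.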

What was measured:
[1] = OD615 S. cerevisiae growth inhibition, permissive medium, pilot counter-assay, permissive growth control for S. cerevisiae lifespan shortening project (AID 705;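 active = growth inhibition above 25% in both replicates, a cutoff set 3 SD above the mean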); conditions: OD615, 24 h, at 10 µM, active compounds read high
How it was run: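 System: Engineered DeaD yeast | Buffer or medium: SC raffinose/galactose permissive medium | Doses: 10 µM single dose, 0.25% DMSO | Times: 24 h exposure, 30 °C | Measured by: OD615 turbidity read | Read-out: Yeast growth inhibition indicated by reduced 24 h OD615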

[2] = Restrictive medium S. cerevisiae growth inhibition, OD615, pilot screen of yeast lifespan reduction project, restrictive growth control (AID 706;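 active = growth inhibition above a set limit, 3 SD over mean compound inhibition, in both replicates, cut at about 43% in these data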;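 also: modified DeaD lifespan yeast strain shifted to restrictive glucose medium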); conditions: OD615, 48 h, at 10 µM, active compounds read high
How it was run: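 Assay system: engineered S. cerevisiae DeaD strain; Buffer or medium: CSMM-D glucose medium; Dosing: 10 µM compound, 0.25% DMSO; Times: cell pre-growth 4 h, compound exposure 48 h, 30 °C; Detection: absorbance (optical density) measured at 615 nm.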

[3] = viability gain of MRP-1-high H69AR cells under doxorubicin, pilot screen, MRP-1 activator project, CellTiter-Glo, duplicate (AID 807;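 active = viability increase at or above a cutoff of the median across tested compounds plus 3 SD, cut at about 8.5% in these data, passing the limit was not always enough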;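 also: compound pretreatment 18-22 h then 72 h combined with doxorubicin; 0% = doxorubicin alone and 100% = vehicle without doxorubicin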); conditions: H69AR viability with doxorubicin, CellTiter-Glo luminescence; at 10 µM; active compounds read high
[4] = growth suppression of beta-catenin knockout HCT116, pilot screen, human colon tumor cells (AID 823;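 active = cell viability at or below a set limit in both duplicate runs, the limit being the all-compound median minus 4 SD, cut at about 23% in these data, passing the limit was not always enough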;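 also: 0% = wells killed by 20 µM Hyamine and 100% = untreated DMSO cell wells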); conditions: CellTiter-Glo, 60 h, at 10 µM, active compounds read low
[5] = growth suppression of PTEN-deleted HCT116, pilot screen, cell-based, HCT116 clonal line, CellTiter-Glo (AID 824;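 active = viability at or below 27.92% in each of two runs, the all-compound median minus 4 SD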;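 also: 0% = 20 µM Hyamine control and 100% = vehicle cell control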); conditions: 60 h, at 10 µM, active compounds read low
[6] = inhibitors of the yeast RAM network, pilot screen, dse1pr::URA3 reporter, 5-FOA selection (AID 869;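 active = inhibition over a set limit, the all-compound mean plus 3 SD, in both replicate runs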;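 also: 0% = DMSO wells with no growth and 100% = 10 µM 1-NA-PP1 with full growth; RAM network block rescues cells from 5-FOA so hits raise OD615 growth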); conditions: S. cerevisiae dse1pr::URA3 5-FOA growth, OD615, 2 d; at 10 µM; active compounds read high; strain carries analog-sensitive mutant Cbk1 kinase
[7] = RAM signaling pathway blockade in yeast – S. cerevisiae, Pdr1DBD-CYC8 efflux-inhibited sensitized strain, primary screen (AID 1298);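 also: 0% = DMSO untreated cells without growth and 100% = 10 µM 1-NA-PP1 full growth; higher means more yeast growth rescued from 5-FOA killing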; conditions: S. cerevisiae cbk1-as DSE1-URA3 strain, 5-FOA growth OD615, 2 d; at 50 µM; active compounds read high

CN(C)c1nc(-c2ccccc2)c2cnn(Cc3ccccc3)c2n1
inactive: growth inhibition [1] -12.5% | growth inhibition [2] -3.25% | viability increase [3] -4.48% | viability [4] 83.8% | viability [5] 75.9% | inhibition [6] 1.59% | RAM network inhibition [7] 6.82%

CS(=O)(=O)N(CC(=O)NCc1ccco1)c1cc(C(F)(F)F)ccc1Cl
inactive: growth inhibition [1] 0.43% | growth inhibition [2] -4.23% | viability increase [3] -3.09% | viability [4] 99% | viability [5] 92.8% | inhibition [6] 0.68% | RAM network inhibition [7] 2.65%

COc1ccc(Cl)cc1NC(=O)Cn1c(=O)n2nc(C)nc2c2ccccc21
inactive: growth inhibition [1] -7.69% | growth inhibition [2] 3.31% | viability increase [3] -7.15% | viability [4] 90.9% | viability [5] 87.8% | inhibition [6] 0.175% | RAM network inhibition [7] 6.46%

CC(=O)Nc1nnc(-c2ccc3c(c2)CCCC3)o1
inactive: growth inhibition [1] -12.7% | growth inhibition [2] 3.68% | viability increase [3] -0.69% | viability [4] 95% | viability [5] 88.3% | inhibition [6] 1.36% | RAM network inhibition [7] 4.21%

CCOC(=O)c1ccc2nc(NC(=O)C(C)C)sc2c1
inactive: growth inhibition [1] -10.9% | growth inhibition [2] -10.6% | viability increase [3] -6.61% | viability [4] 78.6% | viability [5] 80% | inhibition [6] 1.98% | RAM network inhibition [7] 0.06%

CC(=O)C1(O)C(C)CC2C3CCC4CC(O)CCC4(C)C3=CCC21C (stereo unspecified)
inactive: growth inhibition [1] -8.11% | growth inhibition [2] -5.04% | viability increase [3] -1.36% | viability [4] 97.2% | viability [5] 90.2% | inhibition [6] 0.305% | RAM network inhibition [7] 9.58%

COc1ccc(C(C)=O)cc1CSc1nnc(C)s1
inactive: growth inhibition [1] -9.51% | growth inhibition [2] -8.14% | viability increase [3] -2.37% | viability [4] 96.5% | viability [5] 96.8% | inhibition [6] -0.565% | RAM network inhibition [7] 0.11%

CCOC(=O)C(C)Sc1ncnc2nc[nH]c12 (stereo unspecified)
inactive: growth inhibition [1] -1.5% | growth inhibition [2] -25.9% | viability increase [3] -1.35% | viability [4] 98.8% | viability [5] 99.2% | inhibition [6] 1.11% | RAM network inhibition [7] 3.25%

Cc1ccc(S(=O)(=O)Cc2ccc(C(=O)N3CCN(c4ccc(F)cc4)CC3)o2)cc1
active: viability [5] 23.3%
inactive: growth inhibition [1] -9.22% | growth inhibition [2] -15.2% | viability increase [3] -6.28% | viability [4] 33% | inhibition [6] 0.575% | RAM network inhibition [7] 4.81%

Cn1c(=O)c2c(nc(CN3CCOCC3)n2CCCO)n(C)c1=O
inactive: growth inhibition [1] -5.86% | growth inhibition [2] -3.44% | viability increase [3] -0.74% | viability [4] 102% | viability [5] 101% | inhibition [6] 1.76% | RAM network inhibition [7] 6.48%

Cc1nnc(SCCn2c(N3CCN(c4ccccc4)CC3)nc3c2c(=O)n(C)c(=O)n3C)s1
inactive: growth inhibition [1] -8.87% | growth inhibition [2] -18.3% | viability increase [3] -1.99% | viability [4] 104% | viability [5] 102% | inhibition [6] 1.23% | RAM network inhibition [7] 2.19%

O=C(COC(=O)c1cnccn1)c1ccc(Br)cc1
inactive: growth inhibition [1] -9.27% | growth inhibition [2] -14.4% | viability increase [3] 0.41% | viability [4] 101% | viability [5] 96.7% | inhibition [6] 1.94% | RAM network inhibition [7] 2.72%

Cc1onc(-c2ccccc2)c1C(=O)Nc1ccc2c(c1)OCCO2
inactive: growth inhibition [1] -5.44% | growth inhibition [2] -6.46% | viability increase [3] -0.35% | viability [4] 96.6% | viability [5] 94.9% | inhibition [6] 2.96% | RAM network inhibition [7] 2.34%

CCN1CCN(CCNC(=O)CS(=O)(=O)Cc2nc(-c3ccc(C)cc3)oc2C)CC1
inactive: growth inhibition [1] -13.7% | growth inhibition [2] -28.7% | viability increase [3] 0.44% | viability [4] 87.2% | viability [5] 93.7% | inhibition [6] 0.22% | RAM network inhibition [7] 3.16%

Cc1ccc(C(=O)NCCCC(=O)O)o1
inactive: growth inhibition [1] -6.95% | growth inhibition [2] -1.79% | viability increase [3] -2.22% | viability [4] 97.4% | viability [5] 96.9% | inhibition [6] 0.1% | RAM network inhibition [7] 5.07%

OC(COc1cccc2ccccc12)CN1CCN(c2ccccn2)CC1 (stereo unspecified)
inactive: growth inhibition [1] -5.36% | growth inhibition [2] 1.3% | viability increase [3] -2.34% | viability [4] 84.9% | viability [5] 81.7% | inhibition [6] 0.445% | RAM network inhibition [7] 2.59%

CCN1CCN(C(=O)Cn2c(=O)sc3ccccc32)CC1
inactive: growth inhibition [1] -10.6% | growth inhibition [2] 4.76% | viability increase [3] -2.64% | viability [4] 107% | viability [5] 96.6% | inhibition [6] -0.225% | RAM network inhibition [7] 0.05%

O=C(CN1CCOc2ccccc21)NCc1ccc(Cl)cc1
inactive: growth inhibition [1] -36.4% | growth inhibition [2] -1.02% | viability increase [3] -6.71% | viability [4] 90.8% | viability [5] 81.6% | inhibition [6] 0.665% | RAM network inhibition [7] -0.68%

Cc1ccc(-c2nc(CS(=O)(=O)CC(=O)NC3CCCCC3C)c(C)o2)cc1 (stereo unspecified)
inactive: growth inhibition [1] -15.3% | growth inhibition [2] -32.8% | viability increase [3] -0.44% | viability [4] 93% | viability [5] 87.4% | inhibition [6] 1.73% | RAM network inhibition [7] 7.21%

COc1cc(SC)ccc1C(=O)Nc1ccc2c(c1)OCCO2
inactive: growth inhibition [1] -7.61% | growth inhibition [2] -4.97% | viability increase [3] -0.82% | viability [4] 67.1% | viability [5] 65.8% | inhibition [6] 1.18% | RAM network inhibition [7] -0.97%

CCOC(=O)c1cnn2c(C(F)(F)F)cc(-c3ccccc3)nc12
inactive: growth inhibition [1] -6.86% | growth inhibition [2] -9.75% | viability increase [3] -3.13% | viability [4] 84% | viability [5] 86.9% | inhibition [6] 2.29% | RAM network inhibition [7] 2.4%

COCc1cc(C)nc(SCC(=O)Nc2cccc3cccnc23)c1C#N
inactive: growth inhibition [1] -15.3% | growth inhibition [2] -12.6% | viability increase [3] -1.44% | viability [4] 88.1% | viability [5] 86.4% | inhibition [6] 1.2% | RAM network inhibition [7] 8.57%

COc1cccc(NC(=O)CSc2nnc(Cn3c(=O)sc4ccccc43)n2C)c1
inactive: growth inhibition [1] 1.18% | growth inhibition [2] 18.9% | viability increase [3] -2.91% | viability [4] 102% | viability [5] 104% | inhibition [6] 2.37% | RAM network inhibition [7] 4.95%

Cc1sc(NC(=O)c2cccs2)c(C(N)=O)c1C
inactive: growth inhibition [1] -6.89% | growth inhibition [2] 22.8% | viability increase [3] -6.53% | viability [4] 80.8% | viability [5] 88.4% | inhibition [6] 0.26% | RAM network inhibition [7] -1.19%

COc1ccc(CCNC(=O)CN(c2ccccc2OC)S(C)(=O)=O)cc1OC
inactive: growth inhibition [1] -2.94% | growth inhibition [2] 9.29% | viability increase [3] -1.9% | viability [4] 106% | viability [5] 96.8% | inhibition [6] 1.04% | RAM network inhibition [7] 1.38%

OC(CNCc1ccco1)COc1ccccc1 (stereo unspecified)
inactive: growth inhibition [1] -12.7% | growth inhibition [2] -10.2% | viability increase [3] 0.59% | viability [4] 100% | viability [5] 103% | inhibition [6] 1.44% | RAM network inhibition [7] 2.54%

Cn1cnnc1SCc1ccc(C#N)cc1Cl
inactive: growth inhibition [1] -9.5% | growth inhibition [2] -15.1% | viability increase [3] 0.63% | viability [4] 99.7% | viability [5] 97.8% | inhibition [6] 0.175% | RAM network inhibition [7] 4.52%

CCOC(=O)N1CCN(c2c(N3CCc4ccccc43)c(=O)c2=O)CC1
inactive: growth inhibition [1] -9.63% | growth inhibition [2] 14.6% | viability increase [3] -1.52% | viability [4] 105% | viability [5] 100% | inhibition [6] 2.05% | RAM network inhibition [7] -0.74%

CN(C)c1cc(-c2ccccc2)nc(N)n1
inactive: growth inhibition [1] -13.3% | growth inhibition [2] -15.5% | viability increase [3] -6.2% | viability [4] 64.2% | viability [5] 55.8% | inhibition [6] 2.73% | RAM network inhibition [7] 0.09%

COc1ccccc1N(CC(=O)N1CCCCCC1)S(C)(=O)=O
inactive: growth inhibition [1] -11.6% | growth inhibition [2] -10.7% | viability increase [3] -1.57% | viability [4] 89.1% | viability [5] 92.5% | inhibition [6] 0.495% | RAM network inhibition [7] 2.63%

Cc1c(NC(=O)C2CCN(S(=O)(=O)c3ccccc3)CC2)c(=O)n(-c2ccccc2)n1C
inactive: growth inhibition [1] -3.65% | growth inhibition [2] -4.28% | viability increase [3] -2.25% | viability [4] 96.5% | viability [5] 88.8% | inhibition [6] 1.45% | RAM network inhibition [7] 6.15%

Cc1occc1-c1nnc2sc(-c3ccc(-c4ccc(Cl)cc4)o3)nn12
inactive: growth inhibition [1] 7.94% | growth inhibition [2] 21.2% | viability increase [3] 2.86% | viability [4] 106% | viability [5] 95.8% | inhibition [6] 3.19% | RAM network inhibition [7] 5.57%

Cc1ccc2[nH]c(=O)c3cc(C(=O)N(C)Cc4ccco4)sc3c2c1
inactive: growth inhibition [1] -11.6% | growth inhibition [2] -4.44% | viability increase [3] -5.5% | viability [4] 71.4% | viability [5] 67.5% | inhibition [6] -0.255% | RAM network inhibition [7] -1.79%
